Measured values as given in ChEMBL document CHEMBL3352338, “Development and biological evaluation of potent and selective c-KIT(D816V) inhibitors” (J Med Chem, 2014).
The source made the active and inactive calls. No cut-off for these calls is given here.

How the values were obtained:
[1] = Antiproliferative activity against human HMC-1.2 cells carrying V560G, D816V mutant assessed as cell growth inhibition by MTT assay; assay type: functional, cell-based
Procedure, shortened: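 Cell viability by MTT assay in imatinib-resistant HMC-1.2 human mast cells (V560G, D816V), 48 h exposure across a range of concentrations.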

[2] = target: Mast/stem cell growth factor receptor Kit (Homo sapiens, UniProt P10721); conditions: 5 uM
[3] = target: Hepatocyte growth factor receptor (Homo sapiens) (UniProt P08581); assay: Inhibition of MET (unknown origin) at 1 uM by KINOMEscanning assay relative to control; values are per cent of control
[4] = target: Serine/threonine-protein kinase B-raf (Homo sapiens) (UniProt P15056); assay: Inhibition of BRAF (unknown origin) at 1 uM by KINOMEscanning assay relative to control; values are per cent of control
[5] = target: Cyclin-dependent kinase 4 (Homo sapiens) (UniProt P11802); assay: Inhibition of CDK4 (unknown origin) at 1 uM by KINOMEscanning assay relative to control; values are per cent of control
[6] = target: Epidermal growth factor receptor (Homo sapiens) (UniProt P00533); assay: Inhibition of EGFR (unknown origin) at 1 uM by KINOMEscanning assay relative to control; values are per cent of control
[7] = target: Dual specificity mitogen-activated protein kinase kinase 1 (Homo sapiens) (UniProt Q02750); assay: Inhibition of MEK1 (unknown origin) at 1 uM by KINOMEscanning assay relative to control; values are per cent of control
[8] = target: Serine/threonine-protein kinase PAK 1 (Homo sapiens) (UniProt Q13153); assay: Inhibition of PAK1 (unknown origin) at 1 uM by KINOMEscanning assay relative to control; values are per cent of control
[9] = target: T1, Serine/threonine-protein kinase 17A (Homo sapiens) (UniProt Q9UEE5); assay: Inhibition of DRAK1 (unknown origin) at 1 uM by KINOMEscanning assay relative to control; values are per cent of control
T1 sequence (whole entry): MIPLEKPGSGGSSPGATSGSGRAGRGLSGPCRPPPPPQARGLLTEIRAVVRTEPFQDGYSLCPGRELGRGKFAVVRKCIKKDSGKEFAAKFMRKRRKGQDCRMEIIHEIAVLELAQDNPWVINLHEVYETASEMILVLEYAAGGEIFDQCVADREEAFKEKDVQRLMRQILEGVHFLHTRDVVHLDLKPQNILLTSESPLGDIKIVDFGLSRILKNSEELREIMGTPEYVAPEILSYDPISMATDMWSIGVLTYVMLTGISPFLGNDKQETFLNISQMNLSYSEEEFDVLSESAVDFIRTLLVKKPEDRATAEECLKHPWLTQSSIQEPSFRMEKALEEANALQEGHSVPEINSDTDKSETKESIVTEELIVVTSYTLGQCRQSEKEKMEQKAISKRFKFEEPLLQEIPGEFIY

[10] = target: Insulin-like growth factor 1 receptor (Homo sapiens) (UniProt P08069); assay: Inhibition of IGF1R (unknown origin) at 1 uM by KINOMEscanning assay relative to control; values are per cent of control
[11] = target: Vascular endothelial growth factor receptor 2 (Homo sapiens) (UniProt P35968); assay: Inhibition of VEGFR2 (unknown origin) at 1 uM by KINOMEscanning assay relative to control; values are per cent of control
[12] = target: T2, Inhibitor of nuclear factor kappa-B kinase subunit beta (Homo sapiens) (UniProt O14920); assay: Inhibition of IKKbeta (unknown origin) at 1 uM by KINOMEscanning assay relative to control; values are per cent of control
T2 sequence (whole entry): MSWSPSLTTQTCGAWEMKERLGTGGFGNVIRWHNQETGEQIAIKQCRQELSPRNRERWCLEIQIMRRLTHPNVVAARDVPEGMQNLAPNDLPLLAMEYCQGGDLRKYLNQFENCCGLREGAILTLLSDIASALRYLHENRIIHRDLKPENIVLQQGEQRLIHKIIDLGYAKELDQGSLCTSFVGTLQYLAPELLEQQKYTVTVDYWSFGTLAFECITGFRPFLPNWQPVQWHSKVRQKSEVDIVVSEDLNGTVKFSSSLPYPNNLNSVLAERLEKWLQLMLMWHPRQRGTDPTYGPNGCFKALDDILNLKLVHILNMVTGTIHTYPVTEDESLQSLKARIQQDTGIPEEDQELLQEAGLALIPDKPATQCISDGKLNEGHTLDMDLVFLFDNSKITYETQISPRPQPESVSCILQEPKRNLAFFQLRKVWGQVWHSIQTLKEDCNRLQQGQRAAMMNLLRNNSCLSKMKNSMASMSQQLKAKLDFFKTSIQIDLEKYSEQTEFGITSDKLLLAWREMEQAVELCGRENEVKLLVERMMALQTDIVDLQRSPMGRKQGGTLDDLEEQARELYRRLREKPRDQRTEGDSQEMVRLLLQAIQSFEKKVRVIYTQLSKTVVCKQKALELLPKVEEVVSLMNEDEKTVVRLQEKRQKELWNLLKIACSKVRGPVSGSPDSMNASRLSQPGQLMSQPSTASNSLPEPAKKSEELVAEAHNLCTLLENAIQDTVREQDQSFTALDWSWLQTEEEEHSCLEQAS

[13] = target: Glycogen synthase kinase-3 beta (Homo sapiens) (UniProt P49841); assay: Inhibition of GSK3beta (unknown origin) at 1 uM by KINOMEscanning assay relative to control; values are per cent of control
[14] = target: Phosphatidylinositol 4,5-bisphosphate 3-kinase catalytic subunit beta isoform (Homo sapiens) (UniProt P42338); assay: Inhibition of PI3Kbeta (unknown origin) at 1 uM by KINOMEscanning assay relative to control; values are per cent of control
[15] = target: Platelet-derived growth factor receptor alpha (Homo sapiens) (UniProt P16234); assay: Inhibition of PDGFRalpha (unknown origin) at 1 uM by KINOMEscanning assay relative to control; values are per cent of control
[16] = target: 5'-AMP-activated protein kinase catalytic subunit alpha-2 (Homo sapiens) (UniProt P54646); assay: Inhibition of AMPKalpha 2 (unknown origin) at 1 uM by KINOMEscanning assay relative to control; values are per cent of control
[17] = system: Mast/stem cell growth factor receptor Kit (Homo sapiens), P10721 [D816H]; assay: Inhibition of c-KIT D816H mutant (unknown origin) at 1 uM by KINOMEscanning assay relative to control; values are per cent of control
Mast/stem cell growth factor receptor Kit (Homo sapiens), P10721 [D816H], sequence (P10721 whole entry D816H): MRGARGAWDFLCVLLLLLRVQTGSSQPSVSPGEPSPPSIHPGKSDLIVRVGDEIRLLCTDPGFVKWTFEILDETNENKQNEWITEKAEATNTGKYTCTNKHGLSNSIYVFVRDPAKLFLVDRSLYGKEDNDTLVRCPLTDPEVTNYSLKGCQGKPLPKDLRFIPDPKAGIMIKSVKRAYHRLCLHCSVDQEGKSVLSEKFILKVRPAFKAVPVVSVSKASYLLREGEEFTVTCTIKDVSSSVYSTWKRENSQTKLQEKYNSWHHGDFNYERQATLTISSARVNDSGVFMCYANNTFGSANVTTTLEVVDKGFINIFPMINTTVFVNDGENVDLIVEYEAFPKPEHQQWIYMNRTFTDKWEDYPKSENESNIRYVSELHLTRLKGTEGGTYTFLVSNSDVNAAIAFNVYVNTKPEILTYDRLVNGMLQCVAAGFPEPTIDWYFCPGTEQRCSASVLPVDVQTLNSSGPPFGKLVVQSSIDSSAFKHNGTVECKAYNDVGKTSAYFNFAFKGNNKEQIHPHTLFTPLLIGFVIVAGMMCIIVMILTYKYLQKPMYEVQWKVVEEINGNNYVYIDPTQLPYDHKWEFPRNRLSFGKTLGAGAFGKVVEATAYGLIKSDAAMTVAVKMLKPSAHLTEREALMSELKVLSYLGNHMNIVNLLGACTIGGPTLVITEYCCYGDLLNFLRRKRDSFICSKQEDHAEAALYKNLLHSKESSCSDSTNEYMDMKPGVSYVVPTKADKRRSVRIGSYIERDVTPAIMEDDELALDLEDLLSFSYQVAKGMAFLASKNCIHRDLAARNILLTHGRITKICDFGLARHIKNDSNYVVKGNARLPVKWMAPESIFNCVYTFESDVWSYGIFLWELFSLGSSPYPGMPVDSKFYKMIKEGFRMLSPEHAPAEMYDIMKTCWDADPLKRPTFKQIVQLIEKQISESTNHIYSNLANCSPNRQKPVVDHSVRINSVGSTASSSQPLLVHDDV

Dual specificity mitogen-activated protein kinase kinase 1 (Homo sapiens), sequence (Q02750 whole entry): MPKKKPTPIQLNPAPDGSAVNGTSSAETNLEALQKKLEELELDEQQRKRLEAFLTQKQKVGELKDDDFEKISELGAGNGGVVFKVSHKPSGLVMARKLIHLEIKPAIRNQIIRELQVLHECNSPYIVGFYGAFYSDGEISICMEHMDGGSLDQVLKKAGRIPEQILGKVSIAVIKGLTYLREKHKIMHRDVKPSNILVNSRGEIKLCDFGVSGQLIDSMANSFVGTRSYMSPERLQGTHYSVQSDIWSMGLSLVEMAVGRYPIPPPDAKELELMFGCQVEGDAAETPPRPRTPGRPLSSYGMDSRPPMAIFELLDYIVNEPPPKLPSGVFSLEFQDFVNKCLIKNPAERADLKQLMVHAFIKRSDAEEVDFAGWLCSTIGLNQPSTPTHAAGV
Glycogen synthase kinase-3 beta (Homo sapiens), sequence (P49841 whole entry, looked up, canonical isoform): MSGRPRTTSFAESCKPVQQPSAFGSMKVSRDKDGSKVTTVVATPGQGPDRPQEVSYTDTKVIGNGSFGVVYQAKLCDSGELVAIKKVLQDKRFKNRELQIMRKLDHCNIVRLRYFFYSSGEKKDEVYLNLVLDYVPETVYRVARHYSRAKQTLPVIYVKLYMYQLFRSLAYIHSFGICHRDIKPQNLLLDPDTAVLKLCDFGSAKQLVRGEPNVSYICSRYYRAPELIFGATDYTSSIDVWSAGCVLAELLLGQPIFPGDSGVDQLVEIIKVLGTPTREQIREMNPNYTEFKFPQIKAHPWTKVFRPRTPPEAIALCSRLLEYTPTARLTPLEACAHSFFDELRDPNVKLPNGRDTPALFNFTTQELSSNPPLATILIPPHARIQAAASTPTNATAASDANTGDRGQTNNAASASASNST
Phosphatidylinositol 4,5-bisphosphate 3-kinase catalytic subunit beta isoform (Homo sapiens), sequence (P42338 whole entry, looked up, canonical isoform): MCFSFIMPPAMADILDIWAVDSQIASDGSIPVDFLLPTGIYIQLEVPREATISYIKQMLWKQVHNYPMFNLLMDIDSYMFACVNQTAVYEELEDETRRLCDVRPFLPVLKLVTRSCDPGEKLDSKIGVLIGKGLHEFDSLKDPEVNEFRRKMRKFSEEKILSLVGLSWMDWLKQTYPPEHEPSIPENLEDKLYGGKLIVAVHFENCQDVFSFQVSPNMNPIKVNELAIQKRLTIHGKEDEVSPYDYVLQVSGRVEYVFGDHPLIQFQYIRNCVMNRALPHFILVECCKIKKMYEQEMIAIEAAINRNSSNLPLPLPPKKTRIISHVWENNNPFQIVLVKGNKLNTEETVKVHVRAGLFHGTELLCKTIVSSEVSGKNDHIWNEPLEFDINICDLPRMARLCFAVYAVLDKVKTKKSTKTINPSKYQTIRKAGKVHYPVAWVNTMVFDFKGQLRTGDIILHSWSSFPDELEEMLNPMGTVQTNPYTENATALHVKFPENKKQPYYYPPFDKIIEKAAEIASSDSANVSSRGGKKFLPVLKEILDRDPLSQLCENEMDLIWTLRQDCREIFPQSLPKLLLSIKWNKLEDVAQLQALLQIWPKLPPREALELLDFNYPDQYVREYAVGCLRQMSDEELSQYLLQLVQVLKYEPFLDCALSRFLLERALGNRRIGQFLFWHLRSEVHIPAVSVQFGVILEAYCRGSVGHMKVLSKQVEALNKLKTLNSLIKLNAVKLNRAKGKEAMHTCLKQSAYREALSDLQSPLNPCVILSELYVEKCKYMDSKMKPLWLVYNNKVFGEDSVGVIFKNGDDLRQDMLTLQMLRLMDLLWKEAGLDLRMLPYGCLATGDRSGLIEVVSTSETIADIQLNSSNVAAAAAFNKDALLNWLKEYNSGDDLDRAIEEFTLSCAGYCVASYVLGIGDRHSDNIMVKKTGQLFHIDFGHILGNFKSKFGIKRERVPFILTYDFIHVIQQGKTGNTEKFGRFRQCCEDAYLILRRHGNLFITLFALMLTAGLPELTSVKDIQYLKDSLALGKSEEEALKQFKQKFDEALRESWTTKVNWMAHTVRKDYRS
Mast/stem cell growth factor receptor Kit, sequence (P10721 whole entry): as the sequence (P10721 whole entry D816H) above, with H816D counted along it
Insulin-like growth factor 1 receptor (Homo sapiens), sequence (P08069 31-736 limits assumed): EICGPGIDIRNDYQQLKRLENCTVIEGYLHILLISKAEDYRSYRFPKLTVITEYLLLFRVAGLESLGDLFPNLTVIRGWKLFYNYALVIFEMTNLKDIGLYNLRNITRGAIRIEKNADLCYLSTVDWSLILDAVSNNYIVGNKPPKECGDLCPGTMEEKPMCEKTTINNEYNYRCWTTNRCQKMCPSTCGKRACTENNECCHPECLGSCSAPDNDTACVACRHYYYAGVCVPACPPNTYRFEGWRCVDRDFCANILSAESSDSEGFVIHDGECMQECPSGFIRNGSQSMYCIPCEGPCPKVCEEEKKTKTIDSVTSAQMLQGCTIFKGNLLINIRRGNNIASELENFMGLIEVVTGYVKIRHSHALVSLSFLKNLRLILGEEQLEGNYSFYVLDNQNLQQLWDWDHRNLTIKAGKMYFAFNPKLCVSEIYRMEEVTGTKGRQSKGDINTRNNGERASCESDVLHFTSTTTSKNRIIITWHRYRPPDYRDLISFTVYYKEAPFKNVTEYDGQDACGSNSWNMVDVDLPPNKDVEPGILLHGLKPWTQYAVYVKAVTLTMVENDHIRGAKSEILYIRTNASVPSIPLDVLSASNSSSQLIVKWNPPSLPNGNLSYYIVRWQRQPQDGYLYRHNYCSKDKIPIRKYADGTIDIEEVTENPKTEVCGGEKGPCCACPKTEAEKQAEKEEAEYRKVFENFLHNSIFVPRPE
Insulin-like growth factor 1 receptor (Homo sapiens), sequence (P08069 741-1367 limits assumed): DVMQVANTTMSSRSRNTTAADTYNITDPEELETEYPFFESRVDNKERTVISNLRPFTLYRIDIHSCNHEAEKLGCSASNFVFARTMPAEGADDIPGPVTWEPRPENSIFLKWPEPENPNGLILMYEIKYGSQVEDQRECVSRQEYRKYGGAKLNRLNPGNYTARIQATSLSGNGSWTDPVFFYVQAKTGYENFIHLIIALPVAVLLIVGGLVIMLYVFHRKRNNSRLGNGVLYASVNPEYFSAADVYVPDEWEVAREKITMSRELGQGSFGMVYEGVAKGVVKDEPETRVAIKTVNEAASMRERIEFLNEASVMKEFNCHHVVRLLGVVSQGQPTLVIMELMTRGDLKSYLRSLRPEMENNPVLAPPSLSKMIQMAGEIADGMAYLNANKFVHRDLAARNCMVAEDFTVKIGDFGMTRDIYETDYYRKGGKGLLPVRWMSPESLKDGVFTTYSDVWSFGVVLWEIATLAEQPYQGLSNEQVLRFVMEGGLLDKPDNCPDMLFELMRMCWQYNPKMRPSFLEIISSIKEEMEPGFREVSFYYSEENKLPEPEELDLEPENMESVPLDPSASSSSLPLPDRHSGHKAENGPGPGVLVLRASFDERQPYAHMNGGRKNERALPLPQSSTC
Serine/threonine-protein kinase PAK 1 (Homo sapiens), sequence (Q13153 whole entry): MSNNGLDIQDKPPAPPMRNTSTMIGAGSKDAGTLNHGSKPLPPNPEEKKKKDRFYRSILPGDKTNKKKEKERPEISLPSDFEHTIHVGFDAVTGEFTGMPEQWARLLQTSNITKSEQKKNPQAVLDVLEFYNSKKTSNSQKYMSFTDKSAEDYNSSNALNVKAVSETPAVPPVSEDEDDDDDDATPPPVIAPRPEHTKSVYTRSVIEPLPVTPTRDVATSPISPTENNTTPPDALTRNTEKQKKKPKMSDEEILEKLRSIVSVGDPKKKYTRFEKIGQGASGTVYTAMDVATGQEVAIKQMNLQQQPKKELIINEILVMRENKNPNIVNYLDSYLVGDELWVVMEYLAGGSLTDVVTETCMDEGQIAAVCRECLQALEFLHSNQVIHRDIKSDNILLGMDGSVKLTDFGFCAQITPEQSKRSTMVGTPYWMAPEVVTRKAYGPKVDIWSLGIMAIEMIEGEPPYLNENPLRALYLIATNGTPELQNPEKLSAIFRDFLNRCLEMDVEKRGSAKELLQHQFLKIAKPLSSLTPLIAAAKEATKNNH

Compound	inhibition [2]	residual activity [3] [%]	residual activity [4] [%]	residual activity [5] [%]	residual activity [6] [%]	residual activity [7] [%]	residual activity [8] [%]	residual activity [9] [%]	residual activity [10] [%]	residual activity [11] [%]	residual activity [12] [%]	residual activity [13] [%]	residual activity [14] [%]	residual activity [15] [%]	residual activity [16] [%]	residual activity [17] [%]	IC50 [1] [nM]
COc1ccc(-c2c[nH]c3ncc(-c4cc(OC)c(OC)c(OC)c4)cc23)cc1OC	Active	54	78	95	68	78	83	0.95	91	97	69	64	94	59	86	25	910
COc1ccc(-c2c[nH]c3ncc(-c4ccc(C(=O)N5CCOCC5)c(N)c4)cc23)cc1OC	–	54	78	82	73	59	87	0.25	96	79	0.75	63	95	36	82	25	2010
COc1cc(-c2c[nH]c3ncc(-c4cccc(N)c4)cc23)cc(OC)c1OC	Active	35	28	85	70	85	89	86	100	96	22	64	87	65	77	85	810

Second part, led by results:

inhibition [2]	residual activity [3] [%]	residual activity [4] [%]	residual activity [5] [%]	residual activity [6] [%]	residual activity [7] [%]	residual activity [8] [%]	residual activity [9] [%]	residual activity [10] [%]	residual activity [11] [%]	residual activity [12] [%]	residual activity [13] [%]	residual activity [14] [%]	residual activity [15] [%]	residual activity [16] [%]	residual activity [17] [%]	Compound	IC50 [1] [nM]
Active	47	83	81	43	76	88	2.4	79	79	31	87	93	21	87	51	COc1ccc(-c2cnc3[nH]cc(-c4ccc(OC)c(OC)c4)c3c2)cc1N	870
Active	34	81	85	70	74	85	0.2	100	96	12	94	100	16	81	16	COc1ccc(-c2cnc3[nH]cc(-c4ccc(OC)c(OC)c4)c3c2)cc1OC	760
